# In ChEMBL document CHEMBL3085640, “Synthesis and antimicrobial activity of some novel hydrazide, benzochromenone, dihydropyridine, pyrrole, thiazole and thiophene derivatives” (2013):
# Calls of active or inactive are those of the source. The rule behind the calls is not given here.
# System: Staphylococcus aureus
# Assay: Antibacterial activity against Staphylococcus aureus MTCC 96 assessed as growth inhibition after 24 hrs by broth microdilution method
# Format: functional
# Conditions: MTCC 96, 24 h
# In short: (§1)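 MIC by broth microdilution in Müller-Hinton broth. DMSO stocks are diluted in broth to give two-fold serial dilutions, and about 10^6 CFU/mL of bacteria is added per well. Sealed plates are incubated in a humid chamber at 36 °C for 24 h. The MIC is the lowest concentration showing no visible turbidity. Run only for compounds giving zones >10 mm.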
row,SMILES,MIC
1,C/C(=N\n1c(N)cc(N)c(C#N)c1=O)c1cc2c(ccc3ccccc32)oc1=O,375 mg/L
2,C/C(=N\N1C(=O)C(C#N)C=C1c1ccccc1)c1cc2c(ccc3ccccc32)oc1=O (stereo not drawn),125 mg/L
3,C/C(=N\NC(=O)c1cc2c(ccc3ccccc32)oc1=O)c1cc2c(ccc3ccccc32)oc1=O,62.5 mg/L
4,C/C(=N\n1c(N)c(C#N)c(-c2ccc(F)cc2)c(C#N)c1=O)c1cc2c(ccc3ccccc32)oc1=O,125 mg/L
5,C/C(=N\NC(=O)c1c(N)sc2c1CCCC2)c1cc2c(ccc3ccccc32)oc1=O,375 mg/L
6,C/C(=N\NC(=O)/C(C#N)=C/c1ccc(F)cc1)c1cc2c(ccc3ccccc32)oc1=O,125 mg/L
7,COc1ccc(OC)c(-c2c(C#N)c(N)n(/N=C(\C)c3cc4c(ccc5ccccc54)oc3=O)c(=O)c2C#N)c1,125 mg/L
8,CC1(C)S[C@@H]2[C@H](NC(=O)[C@H](N)c3ccccc3)C(=O)N2[C@H]1C(=O)O [AMPICILLIN],188 mg/L

# System: Escherichia coli
# Assay: Antibacterial activity against Escherichia coli MTCC 443 assessed as growth inhibition after 24 hrs by broth microdilution method
# Format: functional
# Conditions: not given
# In short: as §1
row,SMILES,MIC
1,C/C(=N\NC(=O)c1c(N)sc2c1CCCC2)c1cc2c(ccc3ccccc32)oc1=O,inactive

# Same assay, conditions: MTCC 443, 24 h
row,SMILES,MIC
1,C/C(=N\n1c(N)cc(N)c(C#N)c1=O)c1cc2c(ccc3ccccc32)oc1=O,125 mg/L
2,C/C(=N\N1C(=O)C(C#N)C=C1c1ccccc1)c1cc2c(ccc3ccccc32)oc1=O (stereo not drawn),250 mg/L
3,C/C(=N\NC(=O)c1cc2c(ccc3ccccc32)oc1=O)c1cc2c(ccc3ccccc32)oc1=O,93.7 mg/L
4,C/C(=N\n1c(N)c(C#N)c(-c2ccc(F)cc2)c(C#N)c1=O)c1cc2c(ccc3ccccc32)oc1=O,125 mg/L
5,C/C(=N\NC(=O)/C(C#N)=C/c1ccc(F)cc1)c1cc2c(ccc3ccccc32)oc1=O,250 mg/L
6,COc1ccc(OC)c(-c2c(C#N)c(N)n(/N=C(\C)c3cc4c(ccc5ccccc54)oc3=O)c(=O)c2C#N)c1,125 mg/L
7,CC1(C)S[C@@H]2[C@H](NC(=O)[C@H](N)c3ccccc3)C(=O)N2[C@H]1C(=O)O [AMPICILLIN],125 mg/L

# System: Candida albicans
# Assay: Antifungal activity against Candida albicans assessed as growth inhibition at 1 mg/mL after 48 hrs by […] method
# Format: functional
# Conditions: read-out: DIZ
# In short: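 Sterile filter-paper discs soaked in a 1 mg/mL DMSO solution of the compound are placed on nutrient agar seeded with about 10^4 CFU/mL of C. albicans, in triplicate. Plates are incubated at 36 °C for 48 h. The read-out is the mean diameter of the inhibition zone in mm, with a DMSO-only control.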
row,SMILES,zone of inhibition at 1000 µg/mL
1,Clc1ccccc1C(c1ccccc1)(c1ccccc1)n1ccnc1 [CLOTRIMAZOLE],30 mm
2,C/C(=N\n1c(N)cc(N)c(C#N)c1=O)c1cc2c(ccc3ccccc32)oc1=O,18 mm
3,C/C(=N\N1C(=O)C(C#N)C=C1c1ccccc1)c1cc2c(ccc3ccccc32)oc1=O (stereo not drawn),13 mm
4,C/C(=N\NC(=O)c1cc2c(ccc3ccccc32)oc1=O)c1cc2c(ccc3ccccc32)oc1=O,20 mm
5,C/C(=N\n1c(N)c(C#N)c(-c2ccc(F)cc2)c(C#N)c1=O)c1cc2c(ccc3ccccc32)oc1=O,10 mm
6,C/C(=N\NC(=O)c1c(N)sc2c1CCCC2)c1cc2c(ccc3ccccc32)oc1=O,9 mm
7,C/C(=N\NC(=O)/C(C#N)=C/c1ccc(F)cc1)c1cc2c(ccc3ccccc32)oc1=O,18 mm
8,COc1ccc(OC)c(-c2c(C#N)c(N)n(/N=C(\C)c3cc4c(ccc5ccccc54)oc3=O)c(=O)c2C#N)c1,18 mm

# System: Escherichia coli
# Assay: Antibacterial activity against Escherichia coli MTCC 443 assessed as growth inhibition at 1 mg/mL after 24 hrs by […] method
# Format: functional
# Conditions: not given
# In short: (§2)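 Sterile filter-paper discs soaked in a 1 mg/mL DMSO solution of the compound are placed on nutrient agar seeded with about 10^6 CFU/mL of bacteria, in triplicate. Plates are incubated at 36 °C for 24 h. The read-out is the mean diameter of the inhibition zone in mm. DMSO alone serves as the control.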
row,SMILES,growth inhibition (GI)
1,C/C(=N\NC(=O)c1c(N)sc2c1CCCC2)c1cc2c(ccc3ccccc32)oc1=O,inactive

# Same assay, conditions: MTCC 443, 24 h, read-out: DIZ
row,SMILES,zone of inhibition at 1000 µg/mL
1,C/C(=N\n1c(N)cc(N)c(C#N)c1=O)c1cc2c(ccc3ccccc32)oc1=O,23 mm
2,C/C(=N\N1C(=O)C(C#N)C=C1c1ccccc1)c1cc2c(ccc3ccccc32)oc1=O (stereo not drawn),16 mm
3,C/C(=N\NC(=O)c1cc2c(ccc3ccccc32)oc1=O)c1cc2c(ccc3ccccc32)oc1=O,28 mm
4,C/C(=N\n1c(N)c(C#N)c(-c2ccc(F)cc2)c(C#N)c1=O)c1cc2c(ccc3ccccc32)oc1=O,21 mm
5,C/C(=N\NC(=O)/C(C#N)=C/c1ccc(F)cc1)c1cc2c(ccc3ccccc32)oc1=O,20 mm
6,COc1ccc(OC)c(-c2c(C#N)c(N)n(/N=C(\C)c3cc4c(ccc5ccccc54)oc3=O)c(=O)c2C#N)c1,23 mm
7,CC1(C)S[C@@H]2[C@H](NC(=O)[C@H](N)c3ccccc3)C(=O)N2[C@H]1C(=O)O [AMPICILLIN],27 mm

# System: Candida albicans
# Assay: Antifungal activity against Candida albicans assessed as growth inhibition after 48 hrs by broth microdilution method
# Format: functional
# Conditions: not given
# In short: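 MIC by broth microdilution in Sabouraud liquid medium. DMSO stocks are serially diluted two-fold in broth and inoculated with C. albicans. Sealed plates are incubated in a humid chamber at 36 °C for 48 h. The MIC is the lowest concentration without visible turbidity. Run only for compounds giving zones >10 mm.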
row,SMILES,MIC
1,Clc1ccccc1C(c1ccccc1)(c1ccccc1)n1ccnc1 [CLOTRIMAZOLE],5.8 mg/L
2,C/C(=N\n1c(N)cc(N)c(C#N)c1=O)c1cc2c(ccc3ccccc32)oc1=O,125 mg/L
3,C/C(=N\N1C(=O)C(C#N)C=C1c1ccccc1)c1cc2c(ccc3ccccc32)oc1=O (stereo not drawn),250 mg/L
4,C/C(=N\NC(=O)c1cc2c(ccc3ccccc32)oc1=O)c1cc2c(ccc3ccccc32)oc1=O,188 mg/L
5,C/C(=N\n1c(N)c(C#N)c(-c2ccc(F)cc2)c(C#N)c1=O)c1cc2c(ccc3ccccc32)oc1=O,375 mg/L
6,C/C(=N\NC(=O)c1c(N)sc2c1CCCC2)c1cc2c(ccc3ccccc32)oc1=O,500 mg/L
7,C/C(=N\NC(=O)/C(C#N)=C/c1ccc(F)cc1)c1cc2c(ccc3ccccc32)oc1=O,125 mg/L
8,COc1ccc(OC)c(-c2c(C#N)c(N)n(/N=C(\C)c3cc4c(ccc5ccccc54)oc3=O)c(=O)c2C#N)c1,125 mg/L

# System: Staphylococcus aureus
# Assay: Antibacterial activity against Staphylococcus aureus MTCC 96 assessed as growth inhibition at 1 mg/mL after 24 hrs by […] method
# Format: functional
# Conditions: MTCC 96, 24 h, read-out: DIZ
# In short: as §2
row,SMILES,zone of inhibition at 1000 µg/mL
1,C/C(=N\n1c(N)cc(N)c(C#N)c1=O)c1cc2c(ccc3ccccc32)oc1=O,8 mm
2,C/C(=N\N1C(=O)C(C#N)C=C1c1ccccc1)c1cc2c(ccc3ccccc32)oc1=O (stereo not drawn),13 mm
3,C/C(=N\NC(=O)c1cc2c(ccc3ccccc32)oc1=O)c1cc2c(ccc3ccccc32)oc1=O,27 mm
4,C/C(=N\n1c(N)c(C#N)c(-c2ccc(F)cc2)c(C#N)c1=O)c1cc2c(ccc3ccccc32)oc1=O,21 mm
5,C/C(=N\NC(=O)c1c(N)sc2c1CCCC2)c1cc2c(ccc3ccccc32)oc1=O,5 mm
6,C/C(=N\NC(=O)/C(C#N)=C/c1ccc(F)cc1)c1cc2c(ccc3ccccc32)oc1=O,22 mm
7,COc1ccc(OC)c(-c2c(C#N)c(N)n(/N=C(\C)c3cc4c(ccc5ccccc54)oc3=O)c(=O)c2C#N)c1,23 mm
8,CC1(C)S[C@@H]2[C@H](NC(=O)[C@H](N)c3ccccc3)C(=O)N2[C@H]1C(=O)O [AMPICILLIN],25 mm
